Source: ChEMBL document CHEMBL1671781, “Discovery and biological characterization of (2R,4S)-1'-acetyl-N-{(1R)-1-[3,5-bis(trifluoromethyl)phenyl]ethyl}-2-(4-fluoro-2-methylphenyl)-N-methyl-4,4'-bipiperidine-1-carboxamide as a new potent and selective neurokinin 1 (NK1) receptor antagonist clinical candidate” (J Med Chem, 2011)
pKi: −log10 of the molar value. Blank lines part the entries; values can stand above or below the compound they belong to. Calls of active or inactive are those of the source. The rule behind the calls is not given here.

How the values were obtained:
Meriones unguiculatus [1] = assay: Inhibition of GR73632-induced foot tapping in orally dosed Mongolian gerbil after 1 hr; type: functional; conditions: po, read-out: ID50 (the source's name)
Outline: (§1)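 GR73632 (3 pmol/5 μL) injected icv into the lateral ventricle of Mongolian gerbils; after 1 min recovery, hind foot tapping timed for 3 min (max 180 s). Oral compound or vehicle (10 mL/kg) given 1, 4, 8 or 24 h beforehand, at least seven animals per group.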

Substance-P receptor = Substance-P receptor (Homo sapiens, UniProt P25103); assay: Displacement of [3H]SP from human NK1 receptor expressed in CHO cells by liquid scintillation counting; type: cell-based
Meriones unguiculatus [2] = assay: Inhibition of GR73632-induced foot tapping in sc dosed Mongolian gerbil after 1 hr; type: functional; conditions: read-out: ID50 (the source's name)
Outline: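 Gerbil foot tapping model: icv GR73632 3 pmol/5 μL into the lateral ventricle, tapping recorded for 3 min after 1 min recovery. Compound given sc 1 h before agonist, seven animals per group.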

Meriones unguiculatus [3] = assay: Inhibition of GR73632-induced foot tapping in orally dosed Mongolian gerbil after 8 hrs; type: functional; conditions: po, read-out: ID50 (the source's name); outline: as §1
Meriones unguiculatus [4] = assay: Inhibition of GR73632-induced foot tapping in orally dosed Mongolian gerbil after 24 hrs; type: functional; conditions: po, read-out: ID50 (the source's name); outline: as §1
[5] = target: Sigma non-opioid intracellular receptor 1 (Homo sapiens, UniProt Q99720); assay: Binding affinity to sigma 1 receptor
[6] = Binding affinity to sodium channel site 2
[7] = Binding affinity to calcium channel L type dihydropyridine binding site
[8] = Binding affinity to calcium channel L type benzodiazepine binding site
Meriones unguiculatus [9] = assay: Antidepressant activity against Mongolian gerbil assessed as increase in social interaction time at 0.3 to 1 mg/kg, po; type: functional, organism-based
Outline: (§2)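 Pairs of unfamiliar male Mongolian gerbils (50-70 g), matched for treatment, placed in arena centre; active social interaction (sniffing, following, partner grooming, wrestling) scored for 5 min. Dosing 1 h before test, po at 0.1, 0.3 and 1.0 mg/kg (10 mL/kg), randomized, 10 animals per group. One-way ANOVA with Dunnett's test or paired t test versus vehicle.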

Meriones unguiculatus [10] = assay: Antidepressant activity against po dosed Mongolian gerbil assessed as increase in social interaction time; type: functional, organism-based; outline: as §2
Meriones unguiculatus [11] = assay: Toxicity in Mongolian gerbil assessed as abnormal behavior at 0.3 to 1 mg/kg, po; type: organism-based; parameters: dose 0.3-1 mg/kg, route oral; conditions: in vivo
Outline: (§3)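 Gerbil social interaction arena, po dosing 1 h pretest (0.1, 0.3, 1.0 mg/kg; 10 mL/kg; 10 per group). Abnormal behaviours noted during the 5 min session; sedation checked as locomotor activity scored by line crossing. Compared with vehicle by one-way ANOVA plus Dunnett's test or paired t test.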

Meriones unguiculatus [12] = assay: Antidepressant activity against po dosed Mongolian gerbil assessed as increase in social interaction time at 1 mg/kg, po (Rbv = 19+/-1.2seconds); type: functional; outline: as §2
Meriones unguiculatus [13] = assay: Toxicity in Mongolian gerbil assessed as locomotor activity at 1 mg/kg, po; type: functional, organism-based; parameters: dose 1 mg/kg; outline: as §3
[14] = Plasma clearance in mouse at 2 mg/kg, po; type: ADME, organism-based; parameters: dose 2 mg/kg, route oral
Mus musculus = assay: Volume of distribution at steady state in mouse at 2 mg/kg, po; type: ADME, organism-based; parameters: dose 2 mg/kg, route oral; conditions: in vivo
[15] = Half life in mouse at 2 mg/kg, po; type: ADME, organism-based; parameters: dose 2 mg/kg, route oral; conditions: in vivo
Outline: (§4)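 Mice given 1 mg/kg iv and 2 mg/kg po using a composite design, three animals per time point (n = 21 per arm). Blood collected at nominal times, plasma prepared by centrifugation and analysed by protein precipitation plus HPLC-MS/MS; parameters derived from plasma concentrations.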

[16] = Oral bioavailability in mouse at 2 mg/kg; type: ADME, organism-based; conditions: in vivo; outline: as §4
Rattus norvegicus = assay: Volume of distribution at steady state in rat at 1 mg/kg, iv and po; type: ADME, organism-based; parameters: dose 1 mg/kg, route oral; conditions: in vivo
Outline: (§5)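 Rats (n = 6) were dosed at 1 mg/kg iv bolus and po by gavage. Serial blood sampling; plasma obtained by centrifugation, then protein precipitation and HPLC-MS/MS quantitation. PK parameters calculated from plasma concentrations.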

[17] = Half life in rat at 1 mg/kg, iv and po; type: ADME, organism-based; parameters: dose 1 mg/kg, route oral; conditions: in vivo; outline: as §5
[18] = Oral bioavailability in rat at 1 mg/kg; type: ADME, organism-based; conditions: in vivo; outline: as §5
[19] = Plasma clearance in dog at 0.5 mg/kg, iv; type: ADME, organism-based, Canis lupus familiaris; parameters: dose 0.5 mg/kg, route intravenous
Outline: (§6)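 Dog (n = 6), cynomolgus monkey (n = 3) and marmoset (n = 3) received an iv bolus at 0.5 mg/kg and po gavage at 1 mg/kg. Serial blood samples taken, spun to plasma, and assayed after protein precipitation by HPLC-MS/MS; parameters derived from plasma concentrations.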

[20] = Volume of distribution at steady state in dog at 0.5 mg/kg, iv; type: ADME, organism-based, Canis lupus familiaris; parameters: dose 0.5 mg/kg, route intravenous; conditions: in vivo, read-out: Vdss; outline: as §6
[21] = Half life in dog at 0.5 mg/kg, iv; type: ADME, organism-based, Canis lupus familiaris; parameters: dose 0.5 mg/kg, route intravenous; conditions: in vivo; outline: as §6
[22] = Bioavailability in dog at 0.5 mg/kg, iv; type: ADME, organism-based, Canis lupus familiaris; conditions: in vivo; outline: as §6
[23] = Plasma clearance in cynomolgus monkey at 1 mg/kg, iv; type: ADME, organism-based, Macaca fascicularis; parameters: dose 1 mg/kg, route intravenous
[24] = Volume of distribution at steady state in cynomolgus monkey at 1 mg/kg, iv; type: ADME, organism-based, Macaca fascicularis; parameters: dose 1 mg/kg, route intravenous; conditions: in vivo, read-out: Vdss
[25] = Half life […] cynomolgus monkey at 1 mg/kg, iv; type: ADME, organism-based, Macaca fascicularis; parameters: dose 1 mg/kg, route intravenous; conditions: in vivo
[26] = Bioavailability in cynomolgus monkey at 1 mg/kg, iv; type: ADME, organism-based, Macaca fascicularis; conditions: in vivo
[27] = Plasma clearance in marmoset at 1 mg/kg, iv; type: ADME, organism-based, Callithrix jacchus; parameters: dose 1 mg/kg, route intravenous
[28] = Volume of distribution at steady state in marmoset at 1 mg/kg, iv; type: ADME, organism-based, Callithrix jacchus; parameters: dose 1 mg/kg, route intravenous; conditions: in vivo, read-out: Vdss
[29] = Half life in marmoset at 1 mg/kg, iv; type: ADME, organism-based, Callithrix jacchus; parameters: dose 1 mg/kg, route intravenous; conditions: in vivo
[30] = Bioavailability in marmoset at 1 mg/kg, iv; type: ADME, organism-based, Callithrix jacchus; conditions: in vivo
Meriones unguiculatus [31] = assay: Inhibition of GR73632-induced foot tapping in orally dosed Mongolian gerbil after 4 hrs; type: functional; conditions: po, read-out: ID50 (the source's name); outline: as §1

Substance-P receptor, sequence (P25103 whole entry): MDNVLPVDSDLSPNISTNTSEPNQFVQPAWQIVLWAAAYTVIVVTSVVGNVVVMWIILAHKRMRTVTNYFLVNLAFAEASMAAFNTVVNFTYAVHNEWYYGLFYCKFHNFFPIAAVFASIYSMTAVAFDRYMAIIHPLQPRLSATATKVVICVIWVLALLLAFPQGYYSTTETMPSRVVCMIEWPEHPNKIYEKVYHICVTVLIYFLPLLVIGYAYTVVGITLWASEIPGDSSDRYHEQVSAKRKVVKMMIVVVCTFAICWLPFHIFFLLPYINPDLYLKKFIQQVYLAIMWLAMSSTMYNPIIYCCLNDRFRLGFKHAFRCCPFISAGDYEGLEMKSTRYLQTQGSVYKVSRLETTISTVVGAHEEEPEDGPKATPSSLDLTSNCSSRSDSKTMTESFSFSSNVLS
Sigma non-opioid intracellular receptor 1, sequence (Q99720 whole entry): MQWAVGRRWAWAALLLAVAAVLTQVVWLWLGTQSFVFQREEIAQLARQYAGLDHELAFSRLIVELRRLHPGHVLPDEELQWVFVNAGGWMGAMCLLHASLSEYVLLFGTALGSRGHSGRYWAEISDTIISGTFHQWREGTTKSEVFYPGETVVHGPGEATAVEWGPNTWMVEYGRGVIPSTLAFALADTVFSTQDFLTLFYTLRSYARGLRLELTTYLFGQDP

SMILES: CC(=O)N1CCN([C@@H]2CCN(C(=O)N(C)[C@H](C)c3cc(C(F)(F)F)cc(C(F)(F)F)c3)[C@@H](c3ccc(F)cc3C)C2)CC1
- ED50 (Meriones unguiculatus [1]): > 0.3 mg/kg

SMILES: CC(=O)N1CCN([C@H]2CCN(C(=O)N(C)[C@H](C)c3cc(C(F)(F)F)cc(C(F)(F)F)c3)[C@@H](c3ccc(F)cc3C)C2)CC1 [CASOPITANT]
- ED50 (Meriones unguiculatus [1]): 0.08 mg/kg
- ED50 (Meriones unguiculatus [2]): 0.05 mg/kg
- ED50 (Meriones unguiculatus [3]): 0.19 mg/kg
- ED50 (Meriones unguiculatus [4]): 1.1 mg/kg
- pKi [5]: 5.53
- pKi [6]: 5.37
- pKi [7]: 5.18
- pKi [8]: 5.06
- Activity (Meriones unguiculatus [9]): Active
- Activity (Meriones unguiculatus [10]): Dose-dependent effect
- Activity (Meriones unguiculatus [11]): Non-toxic
- Time (Meriones unguiculatus [12]): 36.6 s
- Activity (Meriones unguiculatus [13]): Not toxic
- CL/F [14]: 120 mL/min/kg
- Vdss (Mus musculus): 4 L/kg
- half-life [15]: 1.1 h
- bioavailability [16]: 21%
- Vdss (Rattus norvegicus): 3.2 L/kg
- half-life [17]: 1.8 h
- bioavailability [18]: 8%
- clearance [19]: 10 mL/min/kg
- Vd [20]: 1.9 L/kg
- half-life [21]: 4.5 h
- bioavailability [22]: 34%
- clearance [23]: 26 mL/min/kg
- Vd [24]: 3 L/kg
- half-life [25]: 2.1 h
- bioavailability [26]: 8%
- clearance [27]: 29 mL/min/kg
- Vd [28]: 3.1 L/kg
- half-life [29]: 1.7 h
- bioavailability [30]: 14%

SMILES: Cc1cc(F)ccc1[C@H]1C[C@H](N(C)C)CCN1C(=O)N(C)[C@H](C)c1cc(C(F)(F)F)cc(C(F)(F)F)c1
- pKi (Substance-P receptor): 9.03

SMILES: Cc1cc(F)ccc1[C@H]1C[C@@H](N2CCCC2)CCN1C(=O)N(C)Cc1cc(C(F)(F)F)cc(C(F)(F)F)c1
- pKi (Substance-P receptor): 9.56
- ED50 (Meriones unguiculatus [1]): 0.3 mg/kg

SMILES: Cc1cc(F)ccc1[C@H]1CNCCN1C(=O)N(C)[C@H](C)c1cc(C(F)(F)F)cc(C(F)(F)F)c1 [VESTIPITANT]
- ED50 (Meriones unguiculatus [1]): 0.014 mg/kg

SMILES: Cc1cc(F)ccc1[C@H]1C[C@@H](NC2CC2)CCN1C(=O)N(C)[C@H](C)c1cc(C(F)(F)F)cc(C(F)(F)F)c1
- pKi (Substance-P receptor): 9.49
- ED50 (Meriones unguiculatus [31]): 0.39 mg/kg

SMILES: Cc1cc(F)ccc1[C@H]1C[C@H](N2CCC2)CCN1C(=O)N(C)[C@H](C)c1cc(C(F)(F)F)cc(C(F)(F)F)c1
- pKi (Substance-P receptor): 9.19

Further compounds by rising pKi (Substance-P receptor), results first:

- pKi (Substance-P receptor): 9.62
SMILES: Cc1cc(F)ccc1[C@H]1C[C@@H](N(C)C)CCN1C(=O)N(C)[C@H](C)c1cc(C(F)(F)F)cc(C(F)(F)F)c1
- ED50 (Meriones unguiculatus [1]): 0.9 mg/kg

- pKi (Substance-P receptor): 9.68
SMILES: COCCN[C@H]1CCN(C(=O)N(C)[C@H](C)c2cc(C(F)(F)F)cc(C(F)(F)F)c2)[C@@H](c2ccc(F)cc2C)C1

- pKi (Substance-P receptor): 9.70
SMILES: CN[C@H]1CCN(C(=O)N(C)Cc2cc(C(F)(F)F)cc(C(F)(F)F)c2)[C@@H](c2ccc(F)cc2C)C1

- pKi (Substance-P receptor): 9.70
SMILES: Cc1cc(F)ccc1[C@H]1C[C@H](N2CCCC2)CCN1C(=O)N(C)[C@H](C)c1cc(C(F)(F)F)cc(C(F)(F)F)c1
- ED50 (Meriones unguiculatus [31]): > 1 mg/kg

- pKi (Substance-P receptor): 9.75
SMILES: Cc1cc(F)ccc1[C@H]1C[C@@H](N2CCC2)CCN1C(=O)N(C)[C@H](C)c1cc(C(F)(F)F)cc(C(F)(F)F)c1

- pKi (Substance-P receptor): 9.77
SMILES: Cc1cc(F)ccc1[C@H]1C[C@@H](NC2CCC2)CCN1C(=O)N(C)[C@H](C)c1cc(C(F)(F)F)cc(C(F)(F)F)c1

- pKi (Substance-P receptor): 9.85
SMILES: Cc1cc(F)ccc1[C@H]1C[C@@H](N2CCCC2)CCN1C(=O)N(C)[C@H](C)c1cc(C(F)(F)F)cc(C(F)(F)F)c1
- ED50 (Meriones unguiculatus [1]): 0.92 mg/kg

- pKi (Substance-P receptor): 9.93
SMILES: CC(=O)N1CCN([C@H]2CCN(C(=O)N(C)Cc3cc(C(F)(F)F)cc(C(F)(F)F)c3)[C@@H](c3ccc(F)cc3C)C2)CC1
- ED50 (Meriones unguiculatus [1]): 0.09 mg/kg

- pKi (Substance-P receptor): 10.09
SMILES: Cc1cc(F)ccc1[C@H]1C[C@@H](N2CCC2)CCN1C(=O)N(C)Cc1cc(C(F)(F)F)cc(C(F)(F)F)c1
- ED50 (Meriones unguiculatus [31]): 0.13 mg/kg

- pKi (Substance-P receptor): 10.10
SMILES: Cc1cc(F)ccc1[C@H]1C[C@@H](N(C)C)CCN1C(=O)N(C)Cc1cc(C(F)(F)F)cc(C(F)(F)F)c1
- ED50 (Meriones unguiculatus [1]): 0.26 mg/kg
